14 molecules from ChEMBL document CHEMBL3102805, “Truncated Orexin Peptides: Structure-Activity Relationship Studies” (ACS Med Chem Lett, 2013) can be followed below.

Assay [1] has as its target T1, Orexin receptor type 2 (Homo sapiens) (UniProt O43614).
T1 sequence (whole entry): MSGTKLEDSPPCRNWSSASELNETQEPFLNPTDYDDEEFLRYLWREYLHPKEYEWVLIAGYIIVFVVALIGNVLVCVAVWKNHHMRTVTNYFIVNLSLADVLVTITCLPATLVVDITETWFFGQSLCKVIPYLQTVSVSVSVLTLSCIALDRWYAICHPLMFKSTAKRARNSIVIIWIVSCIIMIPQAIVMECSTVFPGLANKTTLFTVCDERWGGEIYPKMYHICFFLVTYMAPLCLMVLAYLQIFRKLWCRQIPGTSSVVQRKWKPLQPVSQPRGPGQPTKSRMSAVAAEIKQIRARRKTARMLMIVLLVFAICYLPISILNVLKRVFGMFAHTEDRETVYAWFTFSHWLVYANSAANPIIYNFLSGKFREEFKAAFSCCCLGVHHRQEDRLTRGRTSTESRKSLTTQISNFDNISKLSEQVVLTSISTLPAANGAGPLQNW
The assay is described as follows: Agonist activity at human OX2 receptor overexpressed in CHO-RD-HGA16 cells assessed as calcium mobilization at 10 uM after 15 mins by fluorescence assay relative to control. Format: functional, cell-based.

Assay [2] deals with T2, Orexin/Hypocretin receptor type 1 (Homo sapiens) (UniProt O43613).
T2 sequence (whole entry): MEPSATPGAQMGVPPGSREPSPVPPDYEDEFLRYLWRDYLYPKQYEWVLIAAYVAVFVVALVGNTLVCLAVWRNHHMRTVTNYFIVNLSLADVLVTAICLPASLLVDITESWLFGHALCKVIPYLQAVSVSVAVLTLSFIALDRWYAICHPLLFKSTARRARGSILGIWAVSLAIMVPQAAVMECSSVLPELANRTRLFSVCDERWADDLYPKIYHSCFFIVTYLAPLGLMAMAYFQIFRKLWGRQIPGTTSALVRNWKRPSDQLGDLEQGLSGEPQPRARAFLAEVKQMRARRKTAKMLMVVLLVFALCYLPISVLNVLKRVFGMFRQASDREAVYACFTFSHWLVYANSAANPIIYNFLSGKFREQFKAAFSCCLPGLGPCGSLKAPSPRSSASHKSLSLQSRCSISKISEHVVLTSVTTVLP
The assay is described as follows: Agonist activity at human OX1 receptor overexpressed in CHO-RD-HGA16 cells assessed as calcium mobilization at 10 uM after 15 mins by fluorescence assay relative to control. It counts as functional, cell-based. A general note: A change in cytosolic calcium serves as a functional read-out for many receptors and channels.

In another assay the target is T3, Orexin receptor type 2 (Homo sapiens, UniProt O43614).
T3 sequence (O43614 whole entry): T1 sequence (whole entry)
The experiment in a line: Agonist activity at human OX2 receptor overexpressed in CHO-RD-HGA16 cells assessed as calcium mobilization after 15 mins by fluorescence assay. Format: functional, cell-based.

The next assay is filed under the species Homo sapiens. The assay is described as follows: Selectivity ratio of EC50 for human OX2 receptor to EC50 for human OX1 receptor.
Assay [3] addresses T4, Orexin/Hypocretin receptor type 1 (Homo sapiens, UniProt O43613).
T4 sequence (O43613 whole entry): T2 sequence (whole entry)
The experiment in a line: Agonist activity at human OX1 receptor overexpressed in CHO-RD-HGA16 cells assessed as calcium mobilization after 15 mins by fluorescence assay. Format: functional, cell-based. In a few lines:
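EC50 from 8-point half-log concentration-response curves. Values are means of at least three independent experiments in duplicate, with SEM, or means of two independent duplicate experiments.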

Molecules are shown by their SMILES. Activity calls are given as the source filed them. The calls are words filed in the database; no cut-off is given here. Where a SMILES comes first, the peptide text is derived from it.

Take `CC[C@H](C)[C@H](NC(=O)CNC(=O)[C@H](C)NC(=O)[C@H](C)NC(=O)[C@H](Cc1cnc[nH]1)NC(=O)[C@H](CC(N)=O)NC(=O)CNC(=O)[C@H](C)NC(=O)CNC(=O)[C@H](Cc1cnc[nH]1)NC(=O)[C@H](CC(C)C)NC(=O)[C@H](CC(C)C)NC(=O)[C@H](CCC(=O)O)NC(=O)[C@@H](N)Cc1ccc(O)cc1)C(=O)N[C@H](CC(C)C)C(=O)N[C@H](C(=O)N[C@@H](CC(C)C)C(N)=O)[C@@H](C)O`: the Percent activation at 10 uM in assay [1] is under 50%. For the same molecule, the result in assay [2] was inactive.

On to `CC[C@H](C)[C@H](NC(=O)[C@H](C)NC(=O)[C@H](C)NC(=O)[C@H](C)NC(=O)[C@H](Cc1cnc[nH]1)NC(=O)[C@H](CC(N)=O)NC(=O)CNC(=O)[C@H](C)NC(=O)CNC(=O)[C@H](Cc1cnc[nH]1)NC(=O)[C@H](CC(C)C)NC(=O)[C@H](CC(C)C)NC(=O)[C@H](CCC(=O)O)NC(=O)[C@@H](N)Cc1ccc(O)cc1)C(=O)N[C@@H](CC(C)C)C(=O)N[C@H](C(=O)N[C@@H](CC(C)C)C(N)=O)[C@@H](C)O` (H-YELLHGAGNHAAAILTL-NH2), for which, in assay [1], the Percent activation at 10 uM was under 50%. Besides, the Calcium response at 10 uM relative to control in assay [2] is under 50%.

Take `CC[C@H](C)[C@H](NC(=O)CNC(=O)[C@H](C)NC(=O)[C@H](C)NC(=O)[C@H](Cc1cnc[nH]1)NC(=O)[C@H](CC(N)=O)NC(=O)CNC(=O)[C@H](C)NC(=O)CNC(=O)[C@@H](N)Cc1cnc[nH]1)C(=O)N[C@@H](CC(C)C)C(=O)N[C@H](C(=O)N[C@@H](CC(C)C)C(N)=O)[C@@H](C)O` (H-HGAGNHAAGILTL-NH2): the Calcium response at 10 uM relative to control in assay [2] was under 50%.

`CC[C@H](C)[C@H](NC(=O)CNC(=O)[C@H](C)NC(=O)[C@H](C)NC(=O)[C@H](Cc1cnc[nH]1)NC(=O)[C@H](CC(N)=O)NC(=O)CNC(=O)[C@H](C)NC(=O)CNC(=O)[C@H](Cc1cnc[nH]1)NC(=O)[C@H](CC(C)C)NC(=O)[C@H](CC(C)C)NC(=O)[C@H](CCC(=O)O)NC(=O)[C@@H](N)Cc1ccc(O)cc1)C(=O)N[C@@H](CC(C)C)C(=O)N[C@@H](C)C(=O)N[C@@H](CC(C)C)C(N)=O` (H-YELLHGAGNHAAGILAL-NH2): in assay [1], the Percent activation at 10 uM is under 50%. In addition, the Calcium response at 10 uM relative to control in assay [2] was under 50%.

As for `CC[C@H](C)[C@H](NC(=O)CNC(=O)[C@H](C)NC(=O)[C@H](C)NC(=O)[C@H](Cc1cnc[nH]1)NC(=O)[C@@H](CC(N)=O)NC(=O)CNC(=O)[C@H](C)NC(=O)CNC(=O)[C@H](Cc1cnc[nH]1)NC(=O)[C@H](CC(C)C)NC(=O)[C@H](CC(C)C)NC(=O)[C@H](CCC(=O)O)NC(=O)[C@@H](N)Cc1ccc(O)cc1)C(=O)N[C@@H](CC(C)C)C(=O)N[C@H](C(=O)N[C@@H](CC(C)C)C(N)=O)[C@@H](C)O`, in assay [1], the Percent activation at 10 uM was under 50%. Further, the result in assay [2] was inactive.

Regarding `CC[C@H](C)[C@H](NC(=O)CNC(=O)[C@H](C)NC(=O)[C@H](C)NC(=O)[C@H](Cc1cnc[nH]1)NC(=O)[C@H](CC(N)=O)NC(=O)CNC(=O)[C@H](C)NC(=O)CNC(=O)[C@H](Cc1cnc[nH]1)NC(=O)[C@H](CC(C)C)NC(=O)[C@H](CC(C)C)NC(=O)[C@H](CCC(=O)O)NC(=O)[C@@H](N)Cc1ccc(O)cc1)C(=O)N[C@@H](C)C(=O)N[C@H](C(=O)N[C@@H](CC(C)C)C(N)=O)[C@@H](C)O` (H-YELLHGAGNHAAGIATL-NH2), the result in assay [1] and in assay [2] was inactive.

Take `CC[C@H](C)[C@H](NC(=O)CNC(=O)[C@H](C)NC(=O)[C@H](C)NC(=O)[C@H](Cc1cnc[nH]1)NC(=O)[C@H](CC(N)=O)NC(=O)CNC(=O)[C@H](C)NC(=O)CNC(=O)[C@H](Cc1cnc[nH]1)NC(=O)[C@H](CC(C)C)NC(=O)[C@H](CC(C)C)NC(=O)[C@H](CCC(=O)O)NC(=O)[C@@H](N)Cc1ccc(O)cc1)C(=O)N[C@@H](CC(C)C)C(=O)N[C@H](C(=O)N[C@@H](C)C(N)=O)[C@@H](C)O` (H-YELLHGAGNHAAGILTA-NH2): the result in assay [1] was inactive. In assay [2], the Calcium response at 10 uM relative to control was under 50%.

With `CC(C)C[C@H](NC(=O)[C@@H](NC(=O)[C@H](CC(C)C)NC(=O)[C@H](C)NC(=O)CNC(=O)[C@H](C)NC(=O)[C@H](C)NC(=O)[C@H](Cc1cnc[nH]1)NC(=O)[C@H](CC(N)=O)NC(=O)CNC(=O)[C@H](C)NC(=O)CNC(=O)[C@H](Cc1cnc[nH]1)NC(=O)[C@H](CC(C)C)NC(=O)[C@H](CC(C)C)NC(=O)[C@H](CCC(=O)O)NC(=O)[C@@H](N)Cc1ccc(O)cc1)[C@@H](C)O)C(N)=O` (H-YELLHGAGNHAAGALTL-NH2), the result in assay [1] and in assay [2] was inactive.

As for `CC[C@H](C)[C@H](NC(=O)CNC(=O)[C@H](C)NC(=O)[C@H](C)NC(=O)[C@H](Cc1cnc[nH]1)NC(=O)[C@H](CC(N)=O)NC(=O)CNC(=O)[C@H](C)NC(=O)CNC(=O)[C@H](Cc1cnc[nH]1)NC(=O)[C@H](CC(C)C)NC(=O)[C@H](CC(C)C)NC(=O)[C@H](CCC(=O)O)NC(=O)[C@@H](N)Cc1ccc(O)cc1)C(=O)N[C@@H](CC(C)C)C(=O)N[C@@H](C(=O)N[C@@H](CC(C)C)C(N)=O)[C@H](C)O`, the result in assay [1] and in assay [2] was inactive.

A word on the EC50: it is the concentration that produces a half-maximal response. On to `CC[C@H](C)[C@H](NC(=O)CNC(=O)[C@H](C)NC(=O)[C@H](C)NC(=O)[C@H](Cc1cnc[nH]1)NC(=O)[C@H](CC(N)=O)NC(=O)CNC(=O)[C@H](CO)NC(=O)[C@H](C)NC(=O)[C@H](CCC(N)=O)NC(=O)[C@H](CC(C)C)NC(=O)[C@H](CC(C)C)NC(=O)[C@H](CCCNC(=N)N)NC(=O)[C@@H](N)CCC(N)=O)C(=O)N[C@@H](CC(C)C)C(=O)N[C@H](C(=O)N[C@@H](CCSC)C(N)=O)[C@@H](C)O` (H-QRLLQASGNHAAGILTM-NH2), for which the EC50 at Orexin receptor type 2 stood at 1040 nM. The Calcium response at 10 uM relative to control in assay [2] is under 50%.

Turning to `CC[C@H](C)[C@H](NC(=O)CNC(=O)[C@H](C)NC(=O)[C@H](C)NC(=O)[C@H](Cc1cnc[nH]1)NC(=O)[C@H](CC(N)=O)NC(=O)CNC(=O)[C@H](C)NC(=O)CNC(=O)[C@H](Cc1cnc[nH]1)NC(=O)[C@H](CC(C)C)NC(=O)[C@H](CC(C)C)NC(=O)[C@H](CCC(=O)O)NC(=O)[C@@H](N)Cc1ccc(O)cc1)C(=O)N[C@@H](CC(C)C)C(=O)N[C@H](C(=O)N[C@H](CC(C)C)C(N)=O)[C@@H](C)O`, the outcome in assay [1] and in assay [2] was inactive.

Take `CC[C@@H](C)[C@@H](NC(=O)CNC(=O)[C@H](C)NC(=O)[C@H](C)NC(=O)[C@H](Cc1cnc[nH]1)NC(=O)[C@H](CC(N)=O)NC(=O)CNC(=O)[C@H](C)NC(=O)CNC(=O)[C@H](Cc1cnc[nH]1)NC(=O)[C@H](CC(C)C)NC(=O)[C@H](CC(C)C)NC(=O)[C@H](CCC(=O)O)NC(=O)[C@@H](N)Cc1ccc(O)cc1)C(=O)N[C@@H](CC(C)C)C(=O)N[C@H](C(=O)N[C@@H](CC(C)C)C(N)=O)[C@@H](C)O`: the result in assay [1] and in assay [2] was inactive.

Turning to `CC[C@H](C)[C@H](NC(=O)CNC(=O)[C@@H](C)NC(=O)[C@H](C)NC(=O)[C@H](Cc1cnc[nH]1)NC(=O)[C@H](CC(N)=O)NC(=O)CNC(=O)[C@H](C)NC(=O)CNC(=O)[C@H](Cc1cnc[nH]1)NC(=O)[C@H](CC(C)C)NC(=O)[C@H](CC(C)C)NC(=O)[C@H](CCC(=O)O)NC(=O)[C@@H](N)Cc1ccc(O)cc1)C(=O)N[C@@H](CC(C)C)C(=O)N[C@H](C(=O)N[C@@H](CC(C)C)C(N)=O)[C@@H](C)O`, in assay [1], the Percent activation at 10 uM is under 50%. Besides, the outcome in assay [2] was inactive.

Turning to `CC[C@H](C)[C@H](NC(=O)CNC(=O)[C@H](C)NC(=O)[C@H](C)NC(=O)[C@H](Cc1cnc[nH]1)NC(=O)[C@H](C)NC(=O)CNC(=O)[C@H](C)NC(=O)CNC(=O)[C@H](Cc1cnc[nH]1)NC(=O)[C@H](CC(C)C)NC(=O)[C@H](CC(C)C)NC(=O)[C@H](CCC(=O)O)NC(=O)[C@@H](N)Cc1ccc(O)cc1)C(=O)N[C@@H](CC(C)C)C(=O)N[C@H](C(=O)N[C@@H](CC(C)C)C(N)=O)[C@@H](C)O` (H-YELLHGAGAHAAGILTL-NH2), in the assay filed under Homo sapiens, the Ratio EC50 amounted to 0.8. Besides, the values for the EC50 (at Orexin receptor type 2; in assay [3]) were 2320 nM and 3070 nM, respectively.
